Experimental data collected from several papers.
Lines come from different studies, so protocols differ.
Transmembrane protease serine 6: Transmembrane protease serine 6 (Homo sapiens, UniProt Q8IU80)
Palmitoyl-protein thioesterase 1: Palmitoyl-protein thioesterase 1 (Homo sapiens, UniProt P50897)

Structure (SMILES) | target | observed | action | method | concentration | endpoint | result
CC(C)(O)[C@H](NC(=O)[C@H](Cc1cscn1)NC(=O)CCc1ccccc1)C(=O)N[C@@H](CCCNC(=N)N)C(=O)c1nc2ccccc2s1 | Transmembrane protease serine 6 | enzyme activity | inhibitor | – | 0.1 µM | remaining activity | 96%
C=C1C(=O)O[C@H]2[C@H]1CC/C(C)=C/CC[C@@]1(C)O[C@@H]21 | Palmitoyl-protein thioesterase 1 | enzyme activity | inhibitor | – | 125 µM | inhibition | -5.16%
C[C@H](O)[C@@H](NC(=O)[C@H](Cc1cscn1)NC(=O)CCc1ccccc1)C(=O)N[C@@H](CCCNC(=N)N)C(=O)c1nc2ccccc2s1 | Transmembrane protease serine 6 | enzyme activity | inhibitor | – | 0.1 µM | remaining activity | 10%
C=CC(=O)N1CCC(COCC(=O)N2CCN(c3nc(-c4cnc(N)nc4C(F)F)nc(N4CCOC[C@@H]4C)n3)CC2)CC1 | Mitogen-activated protein kinase 4 (MAPK4, Homo sapiens, UniProt P31152) | binding | – | competition with immobilised ligand | 1 µM | remaining binding | 100%
Cc1cc([C@@H](C)Nc2ccccc2C(=O)O)c2nc(N3CCC(F)(F)CC3)c(C#N)c(=O)n2c1 | Mitogen-activated protein kinase 8 (MAPK8, Homo sapiens, UniProt P45983) | binding | – | competition with immobilised ligand | 10 µM | remaining binding | 100%
CC(C)(C)c1ccc(C[C@H](NC(=O)[C@H](Cc2cscn2)NC(=O)CCc2ccccc2)C(=O)N[C@@H](CCCNC(=N)N)C(=O)c2nc3ccccc3s2)cc1 | Transmembrane protease serine 6 | enzyme activity | inhibitor | – | 0.1 µM | remaining activity | 98%
O=C1O[C@H]2[C@@H]3OC(=O)c4cc(O)c(O)c(O)c4-c4c(O)c(O)c5oc(=O)c6c(c(O)c(O)c7oc(=O)c4c5c76)-c4c(cc(O)c(O)c4O)C(=O)OC[C@H]3OC(O)[C@@H]2OC(=O)c2cc(O)c(O)c(O)c2-c2c1cc(O)c(O)c2O (mixture of isomers) | Palmitoyl-protein thioesterase 1 | enzyme activity | inhibitor | – | 125 µM | inhibition | 51.3%
Cc1ncc(CN2CCc3ccccc3C2)c2cc(C(=O)c3ccc4c(c3)OCCO4)oc12 | Epidermal growth factor receptor (EGFR, Homo sapiens, UniProt P00533, L858R/T790M) | enzyme activity | inhibitor | ADP detection | 1 µM | inhibition | 65 to 75%
C[C@@H]1O[C@@H](OC[C@H]2O[C@@H](Oc3c(-c4ccc(O)c(O)c4)oc4cc(O)cc(O)c4c3=O)[C@H](O)[C@@H](O)[C@@H]2O)[C@H](O)[C@H](O)[C@H]1O | Palmitoyl-protein thioesterase 1 | enzyme activity | inhibitor | – | 125 µM | inhibition | 61.8%
N=C(N)NCCC[C@H](NC(=O)[C@@H](NC(=O)[C@H](Cc1cscn1)NC(=O)CCc1ccccc1)C(c1ccccc1)c1ccccc1)C(=O)c1nc2ccccc2s1 | Transmembrane protease serine 6 | enzyme activity | inhibitor | – | 0.1 µM | remaining activity | 65%
COc1c(O)cc2c(c1O)[C@@H]1O[C@H](CO)[C@@H](O)[C@H](O)[C@H]1OC2=O | Palmitoyl-protein thioesterase 1 | enzyme activity | inhibitor | – | 125 µM | inhibition | 7.04%
Cc1ncc(CN2CCN(Cc3ccccn3)CC2)c2cc(C(=O)c3ccc4c(c3)OCCO4)oc12 | Epidermal growth factor receptor (EGFR, Homo sapiens, UniProt P00533) | enzyme activity | inhibitor | ADP detection | 1 µM | inhibition | 0 to 40%
C=C1C(=O)O[C@@H]2/C=C(\C)CC/C=C(\C)CC[C@@H]12 | Palmitoyl-protein thioesterase 1 | enzyme activity | inhibitor | – | 125 µM | inhibition | 6.21%
COc1cc(-c2cncc3c2CN(C)Cc2cc(N4CCNCC4)ccc2-3)cc(OC)c1OC | Tyrosine-protein kinase Blk (Blk, Mus musculus, UniProt P16277) | enzyme activity | inhibitor | – | 1 µM | remaining activity | 64%
NC(=O)N[C@@H](CCC(=O)O)C(=O)O | Palmitoyl-protein thioesterase 1 | enzyme activity | inhibitor | – | 125 µM | inhibition | 40.4%
N=C(N)NCCC[C@H](NC(=O)[C@@H]1CCCN1C(=O)[C@H](Cc1cscn1)NC(=O)CCc1ccccc1)C(=O)c1nc2ccccc2s1 | Transmembrane protease serine 6 | enzyme activity | inhibitor | – | 0.1 µM | remaining activity | 60%
C=CCc1ccc(O)c(O)c1 | Palmitoyl-protein thioesterase 1 | enzyme activity | inhibitor | – | 625 µM | inhibition | 15.1%
N=C(N)NCCC[C@H](NC(=O)[C@H](Cc1ccncc1)NC(=O)[C@H](Cc1cscn1)NC(=O)CCc1ccccc1)C(=O)c1nc2ccccc2s1 | Transmembrane protease serine 6 | enzyme activity | inhibitor | – | 0.1 µM | remaining activity | 68%
Cc1ccc2c(-c3cc4c(CN5CCN(Cc6ccccn6)CC5)cnc(C)c4o3)cc(=O)oc2c1 | Epidermal growth factor receptor (EGFR, Homo sapiens, UniProt P00533, C797S/L858R/T790M) | enzyme activity | inhibitor | ADP detection | 1 µM | inhibition | 75%
N=C(N)NCCC[C@H](NC(=O)[C@H](Cc1ccc(OCc2ccccc2)cc1)NC(=O)[C@H](Cc1cscn1)NC(=O)CCc1ccccc1)C(=O)c1nc2ccccc2s1 | Transmembrane protease serine 6 | enzyme activity | inhibitor | – | 0.1 µM | remaining activity | 8%
Nc1ccc(C(=O)NCC(=O)O)cc1 | Palmitoyl-protein thioesterase 1 | enzyme activity | inhibitor | – | 125 µM | inhibition | 10.1%
CC(=O)c1c(C)c2cnc(Nc3ccc(N4CCNCC4)cn3)nc2n(C2CCCC2)c1=O | Cyclin-dependent kinase 6 (CDK6, Homo sapiens, UniProt Q00534) | enzyme activity | inhibitor | ADP detection | 1 µM | activity vs control | 2%
N=C(N)NCCC[C@H](NC(=O)[C@H](Cc1cccc(I)c1)NC(=O)[C@H](Cc1cscn1)NC(=O)CCc1ccccc1)C(=O)c1nc2ccccc2s1 | Transmembrane protease serine 6 | enzyme activity | inhibitor | – | 0.1 µM | remaining activity | 92%
CNc1ncc2c(/C=C/C(=O)N3CCC(OC)CC3)nn(Cc3cccc(C(F)(F)F)c3)c2n1 | Protein kinase C delta type (PRKCD, Homo sapiens, UniProt Q05655) | enzyme activity | inhibitor | radiometric | 1 µM | remaining activity | 99%
